Only some compounds are listed: those with a hit (about 1.9% of all), similar ones and a draw of the others.
DDE Tn7 FP inh – disrupts Tn7 cyclic peptide binding to fibrin D-Dimer-E complex; FP displacement of FITC-Tn7 peptide from fibrin DD(E); 0% = median of compound wells per plate; inhibition, % at 8.3 µM; P02675; 370,000 tested, 0.13% active;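 active = inhibition above the mean of compounds falling within the control limits plus 3 SD of them, cut at about 14% in these data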;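 note: 0% = plate median of compound wells and 100% = 10 µM Aha-Tn7 peptide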
Target sequence (P02675 whole entry, looked up): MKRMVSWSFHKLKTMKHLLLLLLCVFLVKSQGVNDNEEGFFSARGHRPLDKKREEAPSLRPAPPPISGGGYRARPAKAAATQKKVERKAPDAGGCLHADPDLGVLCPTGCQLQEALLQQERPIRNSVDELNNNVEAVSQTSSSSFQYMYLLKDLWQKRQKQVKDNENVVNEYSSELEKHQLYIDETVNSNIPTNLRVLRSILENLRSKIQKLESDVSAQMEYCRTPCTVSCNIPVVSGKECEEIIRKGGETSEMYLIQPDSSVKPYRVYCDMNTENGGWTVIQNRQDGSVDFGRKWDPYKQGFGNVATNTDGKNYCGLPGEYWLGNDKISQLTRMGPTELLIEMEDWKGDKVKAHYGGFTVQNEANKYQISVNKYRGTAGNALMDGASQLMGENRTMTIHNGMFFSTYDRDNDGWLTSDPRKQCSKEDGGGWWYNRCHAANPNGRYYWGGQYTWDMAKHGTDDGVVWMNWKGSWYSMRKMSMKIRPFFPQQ
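Assay system: human fibrin DD(E). Input: DD(E) 2 µM final. Medium: Tris buffer with calcium and detergent, pH 7.8. Compound dosing: single point at 8.3 µM. Timing: 10 min plus 3 h, room temperature. Technique: fluorescence polarization of the labelled Tn7 tracer. Read-out: percent inhibition. Replicates: singlicate testing.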
LEDGF integ inh – blocks HIV-1 LEDGF/p75-dependent DNA integration; TR-FRET IN-LEDGF/p75 DNA integration, Eu/Cy5; inhibition, % at 3.7 µM; 370,000 tested, 0.64% active; AID 743269;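 active = inhibition above the screen-wide mean plus 3 SD, cut at about 13% in these data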;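 note: signal is the Cy5 over europium emission ratio at 671 and 618 nm; 0% = plate median of compound wells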
DDE Tn6 FP inh – inhibitors of Tn6 peptide binding to human fibrin DD(E). P02675. Fibrin DD(E) TRITC-Tn6 fluorescence polarization displacement. inhibition, % at 8.3 µM. 370,000 tested, 0.21% active;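 active = inhibition above a per-campaign cutoff: mean of compounds within control limits plus 3 SD, cut at about 15% in these data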;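 note: 0% = median of all compound wells on the plate and 100% = blocking peptide control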
MBD2 DNA inh – blocks human MBD2 binding to methylated DNA; Q9UBB5; TR-FRET, MBD2 binding to methylated oligonucleotide; inhibition, % at 4.4 µM; 370,000 tested, 0.31% active; AID 686964; in the data active = inhibition above about 13%
UHRF1 binding – blocks human UHRF1 binding to methylated DNA. Q96T88. UHRF1 binding to methylated oligo, TR-FRET. inhibition, % at 4.4 µM. 370,000 tested, 0.75% active. AID 687016; in the data active = inhibition above about 21%;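 note: UHRF1 SRA domain binding a hemimethylated CpG hairpin DNA probe; 0% = median of test compound wells and 100% = reference inhibitor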
TDP2 absorb – TDP2 (human) inhibition, absorbance primary screen; recombinant TDP2, T5PNP hydrolysis, p-nitrophenol absorbance 415 nm; inhibition, % at 12.8 µM; 370,000 tested, 0.34% active;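 active = inhibition above the mean of all tested compounds plus 3 SD, set per campaign, cut at about 25% in these data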;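 note: 0% = DMSO with enzyme and 100% = buffer with substrate but no TDP2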
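Read-out basis: percent inhibition. System: recombinant human TDP2. Buffer or medium: Mg2+-containing Tris-HCl buffer, pH 7.5. Repeats: single replicate. Timing: reaction 2 h, 37 °C. Benchmarks: high control without enzyme, low control DMSO plus TDP2. Probe or stimulus: 5 mM T5PNP. Doses: 12.8 µM only. Measured by: epi absorbance of p-nitrophenol freed from T5PNP by hydrolysis.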
IN multimer act – HIV-1 integrase multimerization activation, counter-screen | shares compounds with LEDGF integ inh | TR-FRET HIV-1 integrase multimerization, biochemical | activation, % at 7.7 µM | 2,000 tested, 17% active | AID 1053131; in the data active = activation above about 8.9%
TR-FRET interf – optically interferes with TR-FRET readout in LEDGF counter-screen; shares compounds with LEDGF integ inh; TR-FRET optical interference counterscreen, HIV-1 IN multimerization; inhibition, % at 7.7 µM; 2,000 tested, under 10 active;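 active = inhibition above the mean over all tested compounds plus 3 SD, which no compound reached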;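 note: 0% = integrase with antibodies and DMSO and 100% = antibodies without integrase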
IN-LEDGF confirm – confirmation of HIV-1 LEDGF/p75-dependent integration inhibitors | 2,000 tested, 36% active | inhibition, % at 3.7 µM | TR-FRET LEDGF/p75-dependent HIV-1 integration, biochemical | shares compounds with LEDGF integ inh | AID 1053136; in the data active = inhibition above about 14%
Active calls of the source: *; nt = not tested or not shown.

SMILES	DDE Tn7 FP inh	LEDGF integ inh	DDE Tn6 FP inh	MBD2 DNA inh	UHRF1 binding	TDP2 absorb	IN multimer act	TR-FRET interf	IN-LEDGF confirm
COCCCNC(=O)/C(C#N)=C/c1ccc(OCC(=O)O)c(OC)c1	2.6	17.2*	5.7	7.0	34.2*	-0.8	22.9*	-115.4	36.1*
COCCCNC(=O)c1oc(=O)c2ccccc2c1-c1ccc(C)cc1	4.6	-2.8	-2.4	-1.1	-1.1	8.5	nt	nt	nt
COc1cc(NC(=O)[C@@H](Cc2ccccc2)NC(=O)[C@H]2O[C@@H](n3ccc(=O)[nH]c3=O)[C@H](O)[C@@H]2O)cc(OC)c1OC	8.4	0.2	0.1	0.2	1.6	-0.8	nt	nt	nt
O=C(Nc1ccc([N+](=O)[O-])cc1)c1ccccc1	0.4	-6.0	2.6	1.5	1.0	-9.6	nt	nt	nt
CN(Cc1ccccc1F)C(=O)Cn1c(-c2cncs2)nc2ccccc21	-8.9	-2.7	9.4	-1.8	-1.0	-2.6	nt	nt	nt
Cc1nc(C(=O)NCCCO)cc2c1[nH]c1ccccc12	-5.0	26.9*	0.5	0.2	1.5	16.1	-1.6	5.7	-1.2
CC(CNC(=O)[C@@H](Cc1ccccc1)NC(=O)[C@H]1O[C@@H](n2ccc(=O)[nH]c2=O)[C@H](O)[C@@H]1O)c1ccccc1 (some centres undefined)	6.5	0.5	6.6	0.1	-1.1	4.0	nt	nt	nt
CC1CCCC(C)N1/N=C/c1ccc(O)c(O)c1 (centres undefined)	8.4	19.9*	3.0	0.0	12.1	-6.3	21.6*	-76.8	52.9*
Cc1ccc(CNc2ccc(O)cc2)cc1	-4.4	19.8*	13.1	-8.0	-1.8	21.4	11.1*	-56.0	31.1*
C=C1CC2C(=O)N(Cc3cc(OC)ccc3OC)C(C(=O)OCC)(C(=O)OCC)C1N2C(=O)OC(C)(C)C (centres undefined)	-6.8	50.1*	-3.4	-3.8	-1.6	2.4	2.1	-8.8	-8.6
O=C1C2C(C(=O)N1/N=C/c1cc([N+](=O)[O-])c(O)cc1O)C1C=CC2C12CC2 (centres undefined)	-2.6	18.2*	3.1	1.5	14.7	-7.6	7.4	-37.2	19.7*
O=C(Nc1ccncc1)Nc1cccc(Cl)c1	0.7	0.7	1.0	-3.0	1.3	0.9	nt	nt	nt
O=C(OCCN1CCN(C2CN(Cc3cn(Cc4ccccc4Cl)nn3)S(=O)(=O)C2)CC1)c1cccs1 (centres undefined)	-5.1	-0.6	-4.4	-4.0	2.8	4.0	nt	nt	nt
O=c1cc2oc3cc(O)c(O)cc3c(-c3ccccc3[N+](=O)[O-])c-2cc1O	2.9	86.0*	-3.3	12.7	41.2*	3.0	10.9*	-54.8	85.6*
COC(=O)Cc1c(C)nc2nc(-c3ccccc3)[nH]n2c1=O	1.7	-2.7	4.3	3.4	1.6	8.8	nt	nt	nt
C[C@@H]1CN([C@@H](C)CO)C(=O)CCCn2nncc2CO[C@H]1CN(C)C(=O)Nc1ccccc1C(F)(F)F	-0.8	-6.5	-4.0	0.6	1.2	2.8	nt	nt	nt
O=C(Cc1cccs1)N/N=C/C=C/c1ccco1	0.8	17.1*	-6.1	1.2	9.6	8.3	7.8	-28.4	30.8*
O=C(N/N=C/C=C/c1ccco1)c1cccnc1	3.5	26.6*	3.6	2.9	19.0	-9.9	2.6	-13.3	34.4*
c1ccc(Cn2ccc3ccc(-c4ccc5ccn(Cc6ccc7ccccc7c6)c5c4)cc32)cc1	-3.3	5.7	-7.6	-2.2	-2.2	-1.2	nt	nt	nt
COc1cc2c(C#N)c(N3CCCCC3)nc(N)c2c(N)n1	-5.8	33.5*	0.4	-2.3	-12.7	9.5	0.5	-2.6	1.2
O=C(N[C@H](C(=O)N1CCC[C@H]1C(=O)NCc1ccccc1)C1CCCCC1)c1ccccc1	5.5	1.1	8.2	1.6	-0.8	3.6	nt	nt	nt
C[C@H](O)[C@@H]1CN2CCc3c([nH]c4c(-c5ccccc5)cccc34)[C@@H]2C[C@@H]1N(C)C(=O)NC1CCCCC1	-4.6	2.3	-1.0	0.3	-2.2	-8.1	nt	nt	nt
N#Cc1c(NC(=O)CSc2ncnc3sccc23)oc(-c2ccco2)c1-c1ccco1	-3.9	26.9*	-8.0	11.9	17.2	5.9	13.6*	-48.4	57.6*
O=C(Nc1cccc(C2=NCCN2)c1)Nc1cccc(C2=NCCN2)c1	-0.7	18.4*	-1.7	0.3	7.8	0.5	-3.4	12.1	17.9*
COC(=O)[C@]12CCCCC=C1N(Cc1cccc3ccccc13)C(=O)[C@H](CC(=O)N1CCCCC1)C2	-3.9	82.3*	-5.3	2.4	12.7	3.9	0.2	-1.0	3.4
SMILES	DDE Tn7 FP inh	LEDGF integ inh	DDE Tn6 FP inh	MBD2 DNA inh	UHRF1 binding	TDP2 absorb	IN multimer act	TR-FRET interf	IN-LEDGF confirm
Cn1ccc2c(N(Cc3ccccc3)Cc3ccccc3)cc3c(c21)C1CCC3O1 (centres undefined)	-1.7	19.7*	-10.9	-10.4	-5.2	7.2	-1.2	4.2	-2.8
CC(C)c1nc(C#N)c(NCCCn2ccnc2)o1	-6.0	2.9	4.4	2.8	2.1	-14.0	nt	nt	nt
Cc1nnc(NC(=O)CSc2nnc(-c3ccccc3)n2C)s1	0.3	18.0*	0.5	0.5	1.9	-1.1	-0.5	2.7	-3.0
CC(=O)Nc1ccc(S(=O)(=O)/N=C2/NC(=O)/C(=C\c3ccco3)S2)cc1	2.0	23.1*	-6.6	3.9	30.7*	12.9	5.7	-20.3	6.3
Cn1c(=O)c2c(nc(NCc3ccccc3)n2C)n(C)c1=O	1.8	-1.4	1.1	0.4	0.6	6.4	nt	nt	nt
O=C(NCc1ccccn1)c1ccc2c(c1)N(Cc1ccccc1)CCS2	-3.4	-1.7	-5.5	-1.8	4.5	2.9	nt	nt	nt
CC(=O)c1ccc(S(=O)(=O)N2CCN(C(=O)C(=O)c3cccc(C(F)(F)F)c3)CC2)cc1	0.7	0.7	2.3	8.9	0.6	10.0	nt	nt	nt
COC(=O)C1CSC(C(=O)OC)N1C(=O)Nc1ccc(Cl)cc1 (centres undefined)	2.0	-3.0	2.4	-2.6	-2.0	-0.9	nt	nt	nt
C#CCN1C(=O)S/C(=C\c2ccc(-c3ccc(Cl)c(C(=O)O)c3)o2)C1=O	1.6	-3.3	-1.9	2.6	8.6	-1.9	nt	nt	nt
Cc1nn(C)c(C)c1/C=N/NC(=O)CCn1cc([N+](=O)[O-])cn1	0.7	14.9*	3.1	5.6	-0.1	-5.0	0.0	0.1	-0.9
